From ChEMBL document CHEMBL5653609, “Ack1-mediated androgen receptor phosphorylation modulates radiation resistance in castration-resistant prostate cancer” (J Biol Chem, 2012)
pIC50: −log10 of the molar value. Each block holds one compound with its values, some of them ahead of it. Activity calls are given as the source filed them. The calls are words filed in the database; no cut-off is given here.

What was measured:
[1] = biological target: Mitogen-activated protein kinase kinase kinase 8 (Homo sapiens, UniProt P41279); test: Inhibition of MAP3K8 (unknown origin) in the presence of [33P]ATP by kinase hotspot assay
Chain of Mitogen-activated protein kinase kinase kinase 8 (P41279 whole entry): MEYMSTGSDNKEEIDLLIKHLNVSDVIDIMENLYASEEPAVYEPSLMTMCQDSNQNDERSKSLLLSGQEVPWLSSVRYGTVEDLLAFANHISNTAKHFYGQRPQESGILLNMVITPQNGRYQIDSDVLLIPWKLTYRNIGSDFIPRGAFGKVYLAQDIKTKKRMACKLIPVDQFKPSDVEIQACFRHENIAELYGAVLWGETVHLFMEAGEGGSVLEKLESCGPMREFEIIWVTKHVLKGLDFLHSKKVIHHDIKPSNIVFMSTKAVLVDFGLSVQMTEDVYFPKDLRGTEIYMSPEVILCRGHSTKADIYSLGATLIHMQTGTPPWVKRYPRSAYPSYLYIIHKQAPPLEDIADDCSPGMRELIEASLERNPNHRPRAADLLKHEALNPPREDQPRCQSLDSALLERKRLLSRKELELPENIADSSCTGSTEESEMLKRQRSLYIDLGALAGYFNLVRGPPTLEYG

[2] = biological target: Serine/threonine-protein kinase mTOR (Homo sapiens, UniProt P42345); test: Inhibition of mTOR (unknown origin) in the presence of [33P]ATP by kinase hotspot assay
[3] = biological target: DNA-dependent protein kinase catalytic subunit (Homo sapiens, UniProt P78527); test: Inhibition of DNA-PK (unknown origin) in the presence of [33P]ATP by kinase hotspot assay
Chain of DNA-dependent protein kinase catalytic subunit (P78527 whole entry): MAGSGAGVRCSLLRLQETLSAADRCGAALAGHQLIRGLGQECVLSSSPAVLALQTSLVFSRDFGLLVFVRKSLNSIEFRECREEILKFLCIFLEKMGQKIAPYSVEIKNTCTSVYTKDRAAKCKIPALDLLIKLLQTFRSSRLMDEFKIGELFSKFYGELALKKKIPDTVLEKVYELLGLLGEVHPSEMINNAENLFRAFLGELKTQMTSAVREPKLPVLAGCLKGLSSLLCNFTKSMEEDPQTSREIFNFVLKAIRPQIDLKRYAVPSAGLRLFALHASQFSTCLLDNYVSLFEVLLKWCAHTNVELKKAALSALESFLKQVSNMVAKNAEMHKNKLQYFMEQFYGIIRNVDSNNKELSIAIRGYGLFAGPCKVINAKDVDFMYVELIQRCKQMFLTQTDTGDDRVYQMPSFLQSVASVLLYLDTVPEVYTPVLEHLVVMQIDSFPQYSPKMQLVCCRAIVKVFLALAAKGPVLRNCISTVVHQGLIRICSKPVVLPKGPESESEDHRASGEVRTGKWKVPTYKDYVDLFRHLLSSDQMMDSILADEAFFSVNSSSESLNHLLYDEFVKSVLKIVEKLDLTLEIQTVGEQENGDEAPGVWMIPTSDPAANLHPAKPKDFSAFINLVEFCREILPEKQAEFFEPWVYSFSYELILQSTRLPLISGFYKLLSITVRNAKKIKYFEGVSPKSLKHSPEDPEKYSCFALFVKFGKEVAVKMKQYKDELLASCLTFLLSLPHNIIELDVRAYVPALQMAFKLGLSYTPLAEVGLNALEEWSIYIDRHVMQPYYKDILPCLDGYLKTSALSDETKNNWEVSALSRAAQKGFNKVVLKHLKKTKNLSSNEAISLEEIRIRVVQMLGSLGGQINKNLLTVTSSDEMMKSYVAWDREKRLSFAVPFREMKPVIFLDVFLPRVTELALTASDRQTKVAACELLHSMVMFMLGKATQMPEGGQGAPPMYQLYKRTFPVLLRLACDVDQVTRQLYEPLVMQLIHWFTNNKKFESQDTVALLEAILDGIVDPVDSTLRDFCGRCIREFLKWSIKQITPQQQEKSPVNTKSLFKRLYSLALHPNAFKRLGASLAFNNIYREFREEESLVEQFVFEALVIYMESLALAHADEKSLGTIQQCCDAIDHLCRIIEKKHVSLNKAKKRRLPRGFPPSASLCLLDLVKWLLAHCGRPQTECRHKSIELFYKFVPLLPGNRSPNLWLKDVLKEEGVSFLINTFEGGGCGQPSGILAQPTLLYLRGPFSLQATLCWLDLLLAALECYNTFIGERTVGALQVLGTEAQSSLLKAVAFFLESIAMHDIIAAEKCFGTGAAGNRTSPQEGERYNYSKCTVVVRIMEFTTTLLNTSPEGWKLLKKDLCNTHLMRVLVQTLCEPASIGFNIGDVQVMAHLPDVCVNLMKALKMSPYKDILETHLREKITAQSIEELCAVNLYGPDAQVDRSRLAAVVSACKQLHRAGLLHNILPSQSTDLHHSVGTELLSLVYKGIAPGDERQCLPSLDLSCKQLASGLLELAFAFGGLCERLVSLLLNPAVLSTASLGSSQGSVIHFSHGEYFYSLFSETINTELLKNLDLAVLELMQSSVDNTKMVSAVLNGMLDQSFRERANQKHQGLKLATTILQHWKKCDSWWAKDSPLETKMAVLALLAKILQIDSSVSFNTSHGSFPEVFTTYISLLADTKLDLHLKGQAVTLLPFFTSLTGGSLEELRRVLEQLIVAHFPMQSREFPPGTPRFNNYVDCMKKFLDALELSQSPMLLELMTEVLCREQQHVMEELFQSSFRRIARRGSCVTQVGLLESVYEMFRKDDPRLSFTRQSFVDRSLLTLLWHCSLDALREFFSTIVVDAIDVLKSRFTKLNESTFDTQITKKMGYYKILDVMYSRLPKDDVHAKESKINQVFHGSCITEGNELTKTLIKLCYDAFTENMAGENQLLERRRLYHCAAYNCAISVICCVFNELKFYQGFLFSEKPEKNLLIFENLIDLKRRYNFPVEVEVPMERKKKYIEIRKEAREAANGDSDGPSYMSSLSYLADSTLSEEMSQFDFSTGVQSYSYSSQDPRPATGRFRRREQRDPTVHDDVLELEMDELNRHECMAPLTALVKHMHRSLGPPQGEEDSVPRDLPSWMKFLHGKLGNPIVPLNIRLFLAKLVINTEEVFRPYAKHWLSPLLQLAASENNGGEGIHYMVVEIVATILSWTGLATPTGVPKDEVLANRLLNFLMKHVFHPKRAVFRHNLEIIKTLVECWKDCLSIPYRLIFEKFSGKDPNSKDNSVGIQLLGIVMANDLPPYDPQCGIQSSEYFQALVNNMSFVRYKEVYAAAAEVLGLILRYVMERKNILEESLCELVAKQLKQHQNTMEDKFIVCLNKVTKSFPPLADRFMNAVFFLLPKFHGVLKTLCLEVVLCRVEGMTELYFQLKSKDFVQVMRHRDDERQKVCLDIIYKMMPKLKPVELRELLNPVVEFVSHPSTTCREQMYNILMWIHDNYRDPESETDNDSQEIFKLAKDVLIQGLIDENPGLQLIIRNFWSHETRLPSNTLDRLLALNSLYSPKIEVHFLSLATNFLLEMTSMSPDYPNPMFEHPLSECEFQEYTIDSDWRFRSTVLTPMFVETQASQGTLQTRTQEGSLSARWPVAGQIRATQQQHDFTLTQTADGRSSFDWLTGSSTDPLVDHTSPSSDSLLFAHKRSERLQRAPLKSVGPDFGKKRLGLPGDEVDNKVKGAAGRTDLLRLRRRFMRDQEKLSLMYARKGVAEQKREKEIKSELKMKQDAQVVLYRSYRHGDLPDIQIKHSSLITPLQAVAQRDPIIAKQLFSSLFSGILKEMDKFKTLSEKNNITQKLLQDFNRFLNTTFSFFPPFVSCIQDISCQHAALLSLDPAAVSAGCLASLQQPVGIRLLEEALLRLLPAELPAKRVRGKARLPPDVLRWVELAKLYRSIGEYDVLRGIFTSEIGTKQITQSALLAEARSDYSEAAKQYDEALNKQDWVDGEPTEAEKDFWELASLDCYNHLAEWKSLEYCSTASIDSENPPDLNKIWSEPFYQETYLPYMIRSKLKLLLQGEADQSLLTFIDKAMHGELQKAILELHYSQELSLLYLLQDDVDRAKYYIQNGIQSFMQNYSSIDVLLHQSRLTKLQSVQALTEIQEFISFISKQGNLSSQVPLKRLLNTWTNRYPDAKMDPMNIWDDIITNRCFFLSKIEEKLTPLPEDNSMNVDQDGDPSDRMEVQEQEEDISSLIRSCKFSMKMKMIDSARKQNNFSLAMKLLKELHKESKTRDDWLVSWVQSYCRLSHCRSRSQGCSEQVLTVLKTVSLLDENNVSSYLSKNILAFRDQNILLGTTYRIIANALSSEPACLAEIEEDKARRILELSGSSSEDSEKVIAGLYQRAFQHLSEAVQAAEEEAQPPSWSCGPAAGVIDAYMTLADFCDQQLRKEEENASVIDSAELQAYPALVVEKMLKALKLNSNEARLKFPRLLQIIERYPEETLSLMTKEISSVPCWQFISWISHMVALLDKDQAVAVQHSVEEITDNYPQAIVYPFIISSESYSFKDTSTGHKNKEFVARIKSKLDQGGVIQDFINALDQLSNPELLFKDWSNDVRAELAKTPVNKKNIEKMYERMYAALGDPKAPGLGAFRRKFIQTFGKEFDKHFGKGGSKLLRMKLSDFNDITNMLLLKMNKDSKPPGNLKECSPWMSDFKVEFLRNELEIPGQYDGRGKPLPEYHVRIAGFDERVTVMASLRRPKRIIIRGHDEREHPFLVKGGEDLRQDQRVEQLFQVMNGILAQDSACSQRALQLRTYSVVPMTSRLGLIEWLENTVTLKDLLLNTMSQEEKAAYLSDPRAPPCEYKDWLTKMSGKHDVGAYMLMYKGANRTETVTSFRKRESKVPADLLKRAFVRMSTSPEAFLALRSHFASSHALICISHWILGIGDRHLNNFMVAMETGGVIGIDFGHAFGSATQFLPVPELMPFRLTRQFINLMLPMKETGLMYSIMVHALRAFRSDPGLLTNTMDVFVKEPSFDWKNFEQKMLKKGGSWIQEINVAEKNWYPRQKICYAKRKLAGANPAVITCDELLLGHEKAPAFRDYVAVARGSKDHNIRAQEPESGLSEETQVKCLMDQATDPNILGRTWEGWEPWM

[4] = biological target: RAF proto-oncogene serine/threonine-protein kinase (Homo sapiens, UniProt P04049); test: Inhibition of RAF1 (unknown origin) in the presence of [33P]ATP by kinase hotspot assay
[5] = biological target: Serine/threonine-protein kinase Chk1 (Homo sapiens, UniProt O14757); test: Inhibition of CHK1 (unknown origin) in the presence of [33P]ATP by kinase hotspot assay
LNCaP [6] = test: Antitumor activity against irradiated human LNCaP-caAck FLAG-tagged wild-type ATM expressing cells xenografted mouse assessed as inhibition of tumor growth at 4 mg/kg on day 12; assay type: functional, organism-based
How it was run: (§1)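 Castrated male nude mice received LNCaP-caAck cells transfected with FLAG-tagged kinase-dead or wild-type ATM constructs (CMV promoter), irradiated 1.5 Gy before injection. Inhibitor 4 mg/kg per injection starting day 12 after cell injection, then on days 15, 19, 23 and 27; n = 5 mice per group; tumor growth followed.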

Wee1-like protein kinase = Wee1-like protein kinase (Homo sapiens, UniProt P30291); test: Inhibition of WEE1 (unknown origin) in the presence of [33P]ATP by kinase hotspot assay
[7] = biological target: Tyrosine-protein kinase Lck (Homo sapiens, UniProt P06239); test: Inhibition of LCK (unknown origin) in the presence of [33P]ATP by kinase hotspot assay
[8] = biological target: Receptor tyrosine-protein kinase erbB-2 (Homo sapiens, UniProt P04626); test: Inhibition of HER2 (unknown origin) in the presence of [33P]ATP by kinase hotspot assay
LNCaP [9] = test: Induction of cell cycle arrest in human LNCaP cells with IR-induced DNA damage assessed as reduction in number of cells at G2 phase at 10 uM incubated for 24 hrs in the presence of 5 Gy by PI-staining-based flow cytometry analysis; assay type: functional
How it was run: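 LNCaP cells given 5 Gy x-ray alone or with agent (10 μm, 24 h). Propidium iodide staining and flow cytometric DNA content analysis of cell cycle phases; performed in triplicate.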

LNCaP [10] = test: Antitumor activity against irradiated human LNCaP-caAck expressing cells xenografted mouse assessed as reduction in ATM expression level at 4 mg/kg on 7th day by immunohistochemical staining; assay type: functional, organism-based
How it was run: (§2)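 Irradiated (1.5 Gy) LNCaP-caAck xenografts in castrated nude mice dosed 4 mg/kg from day 7 (DMSO control) were excised, fixed, paraffin-embedded and sectioned. Sections stained with H&E, or for ATM by IHC: citrate pH 6.0 retrieval at 95 °C 30 min, rabbit monoclonal ATM antibody 1:300 overnight 4 °C, biotin secondary/streptavidin-peroxidase, DAB, hematoxylin counterstain.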

[11] = biological target: Insulin-like growth factor 1 receptor (Homo sapiens, UniProt P08069); test: Inhibition of IGF1R (unknown origin) in the presence of [33P]ATP by kinase hotspot assay
LNCaP [12] = test: Antitumor activity against irradiated human LNCaP-caAck FLAG-tagged KD ATM expressing cells xenografted mouse assessed as inhibition of tumor growth at 4 mg/kg on day 12; assay type: functional, organism-based; how it was run: as §1
LNCaP [13] = test: Antitumor activity against unirradiated human LNCaP-caAck expressing cells xenografted mouse assessed as reduction in tumor growth at 4 mg/kg on 7th day; assay type: functional; set-up: scale not given: the % may be the effect or the level left
How it was run: (§3)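 LNCaP-caAck cells (2 × 10⁶), unirradiated or irradiated 1.5 Gy, in PBS/Matrigel 1:1, injected subcutaneously into flanks of castrated male nude mice. Inhibitor 4 mg/kg per injection on day 7 post-implantation, then days 11, 15, 19, 23, 27; DMSO control; n = 8 per group. Caliper tumor volumes twice weekly; two independent experiments.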

LNCaP [14] = test: Induction of cell cycle arrest in human LNCaP cells with IR-induced DNA damage assessed as high number of cells with DSBs at 5 uM after 5 hrs in the presence of 15 Gy by flow cytometry analysis; assay type: functional, cell-based
[15] = biological target: Mitogen-activated protein kinase 3 (Homo sapiens, UniProt P27361); test: Inhibition of ERK1 (unknown origin) in the presence of [33P]ATP by kinase hotspot assay
[16] = biological target: RAC-gamma serine/threonine-protein kinase (Homo sapiens, UniProt Q9Y243); test: Inhibition of AKT3 (unknown origin) in the presence of [33P]ATP by kinase hotspot assay
[17] = Toxicity in mouse assessed as change in body weight; details: in vivo
How it was run: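 Body weight of castrated nude mice bearing LNCaP-caAck xenografts tracked during dosing at 4 mg/kg per injection (day 7, then days 11–27 every 4 days) versus DMSO-injected controls; morbidity also noted.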

Activated CDC42 kinase 1 = Activated CDC42 kinase 1 (Homo sapiens, UniProt Q07912); test: Inhibition of Ack1 (unknown origin) in the presence of [33P]ATP by kinase hotspot assay
[18] = biological target: Glycogen synthase kinase-3 alpha (Homo sapiens, UniProt P49840); test: Inhibition of GSK3alpha (unknown origin) in the presence of [33P]ATP by kinase hotspot assay
[19] = biological target: Tyrosine-protein kinase ABL1 (Homo sapiens, UniProt P00519); test: Inhibition of ABL1 (unknown origin) in the presence of [33P]ATP by kinase hotspot assay
LNCaP [20] = test: Antitumor activity against irradiated human LNCaP-caAck expressing cells xenografted mouse assessed as reduction in tumor growth at 4 mg/kg on 7th day; assay type: functional, organism-based; how it was run: as §3
[21] = biological target: RAC-alpha serine/threonine-protein kinase (Homo sapiens, UniProt P31749); test: Inhibition of AKT1 (unknown origin) in the presence of [33P]ATP by kinase hotspot assay
[22] = biological target: Serine/threonine-protein kinase pim-1 (Homo sapiens, UniProt P11309); test: Inhibition of PIM1 (unknown origin) in the presence of [33P]ATP by kinase hotspot assay
Chain of Serine/threonine-protein kinase pim-1 (P11309 whole entry, canonical isoform): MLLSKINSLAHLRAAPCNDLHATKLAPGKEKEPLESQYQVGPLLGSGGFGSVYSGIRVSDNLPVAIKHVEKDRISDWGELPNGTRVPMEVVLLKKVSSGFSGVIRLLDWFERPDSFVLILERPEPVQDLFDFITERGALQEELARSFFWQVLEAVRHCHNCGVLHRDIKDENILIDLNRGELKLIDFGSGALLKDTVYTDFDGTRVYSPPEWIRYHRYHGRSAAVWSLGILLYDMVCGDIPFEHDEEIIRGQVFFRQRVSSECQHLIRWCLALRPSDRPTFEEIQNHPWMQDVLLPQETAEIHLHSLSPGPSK

[23] = biological target: Phosphatidylinositol 4,5-bisphosphate 3-kinase catalytic subunit alpha isoform (Homo sapiens, UniProt P42336); test: Inhibition of PI3Kalpha (unknown origin) in the presence of [33P]ATP by kinase hotspot assay
[24] = biological target: Tyrosine-protein kinase receptor TYRO3 (Homo sapiens, UniProt Q06418); test: Inhibition of TYRO3 (unknown origin) in the presence of [33P]ATP by kinase hotspot assay
[25] = biological target: Tyrosine-protein kinase Lyn (Homo sapiens, UniProt P07948)
[26] = biological target: Tyrosine-protein kinase BTK (Homo sapiens, UniProt Q06187); test: Inhibition of BTK (unknown origin) in the presence of [33P]ATP by kinase hotspot assay
Insulin receptor = Insulin receptor (Homo sapiens, UniProt P06213); test: Inhibition of IR (unknown origin) in the presence of [33P]ATP by kinase hotspot assay
[27] = biological target: Phosphatidylinositol 4,5-bisphosphate 3-kinase catalytic subunit beta isoform (Homo sapiens, UniProt P42338); test: Inhibition of PI3Kbeta (unknown origin) in the presence of [33P]ATP by kinase hotspot assay
[28] = biological target: Platelet-derived growth factor receptor alpha (Homo sapiens, UniProt P16234); test: Inhibition of PDGFRalpha (unknown origin) in the presence of [33P]ATP by kinase hotspot assay
LNCaP [29] = test: Induction of cell cycle arrest in human LNCaP cells with IR-induced DNA damage assessed as reduction in proportion of cells at G2 phase at 5 uM incubated for 24 hrs in the presence of 5 Gy by PI-staining-based flow cytometry analysis; assay type: functional; set-up: scale not given: the % may be the effect or the level left
How it was run: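 LNCaP cells left untreated, given 5 Gy x-ray, inhibitor (5 μm, 24 h), or both; harvested 16 h after irradiation. Nuclei processed with trypsin, trypsin inhibitor/RNase A, then propidium iodide; DNA content of 20,000 cells by flow cytometry, cell cycle modelled. Three independent experiments.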

[30] = biological target: Tyrosine-protein kinase receptor UFO (Homo sapiens, UniProt P30530); test: Inhibition of AXL (unknown origin) in the presence of [33P]ATP by kinase hotspot assay
[31] = biological target: Serine/threonine-protein kinase Sgk1 (Homo sapiens, UniProt O00141); test: Inhibition of SGK1 (unknown origin) in the presence of [33P]ATP by kinase hotspot assay
LNCaP [32] = test: Antitumor activity against irradiated human LNCaP-caAck expressing cells xenografted mouse assessed as necrosis at 4 mg/kg on 7th day by Hematoxylin and eosin staining; assay type: functional, organism-based; how it was run: as §2
[33] = biological target: Vascular endothelial growth factor receptor 2 (Homo sapiens, UniProt P35968); test: Inhibition of VEGFR2 (unknown origin) in the presence of [33P]ATP by kinase hotspot assay
[34] = biological target: Inhibitor of nuclear factor kappa-B kinase subunit alpha (Homo sapiens, UniProt O15111); test: Inhibition of IKKalpha (unknown origin) in the presence of [33P]ATP by kinase hotspot assay
[35] = biological target: Tyrosine-protein kinase JAK2 (Homo sapiens, UniProt O60674); test: Inhibition of JAK2 (unknown origin) in the presence of [33P]ATP by kinase hotspot assay

SMILES: CN[C@@H]1C[C@H]2O[C@@](C)([C@@H]1OC)n1c3ccccc3c3c4c(c5c6ccccc6n2c5c31)C(=O)NC4 [STAUROSPORINE]
- pIC50 ([1]; read-out: IC50): < 4.70
- IC50 [2]: Not Active
- IC50 [3]: Not Active
- IC50 [4]: Not Active

- IC50 [5]: Not Active
- IC50 (Wee1-like protein kinase): Not Active
- pIC50 [7]: 6.36
- IC50 [8]: Not Active
- IC50 [1]: Not Active
- IC50 [11]: Not Active
- IC50 [15]: Not Active
- IC50 [16]: Not Active
- pIC50 (Activated CDC42 kinase 1): 7.67
- IC50 [18]: Not Active
- pIC50 [19]: 6.15
- IC50 [21]: Not Active
- IC50 [2]: Not Active
- IC50 [22]: Not Active
- IC50 [23]: Not Active
- IC50 [24]: Not Active
- pIC50 [25]: 6.46
- pIC50 [26]: 6.06
- IC50 (Insulin receptor): Not Active
- IC50 [27]: Not Active
- IC50 [28]: Not Active
- IC50 [30]: Not Active
- IC50 [3]: Not Active
- IC50 [4]: Not Active
- IC50 [31]: Not Active
- IC50 [33]: Not Active
- IC50 [34]: Not Active
- IC50 [35]: Not Active
SMILES: c1ccc(-c2oc3ncnc(NC[C@@H]4CCCO4)c3c2-c2ccccc2)cc1
- inhibition (LNCaP [6]): inactive
- Activity (LNCaP [9]): Active
- Activity (LNCaP [10]): Active
- inhibition (LNCaP [12]): Active
- Activity (LNCaP [13]): ~50%
- Activity (LNCaP [14]): Active
- Activity [17]: Non-Toxic
- Activity (LNCaP [20]): Active
- Activity (LNCaP [29]): 38%
- Activity (LNCaP [32]): Active

SMILES: C[S+](C)[O-] [DIMETHYL SULFOXIDE]
- Activity [17]: Non-Toxic

SMILES: O=c1cc(-c2cccc3c2Sc2ccccc2S3)oc(N2CCOCC2)c1
- Activity (LNCaP [9]): Active
